High-throughput results: PubChem BioAssay, several laboratories
UBC13 inh – human UBC13 polyubiquitination inhibition. P61088. UBC13 polyubiquitin chain formation, TR-FRET. inhibition, % at 20 µM. 330,000 tested, 0.47% active; in the data active = inhibition above about 45%, passing the limit was not always enough
Target sequence (P61088 whole entry, looked up): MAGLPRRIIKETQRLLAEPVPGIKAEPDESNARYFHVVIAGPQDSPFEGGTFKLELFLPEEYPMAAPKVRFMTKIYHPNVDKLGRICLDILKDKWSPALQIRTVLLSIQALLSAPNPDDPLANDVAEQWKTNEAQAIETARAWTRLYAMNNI
RBBP9 inh – blocks human serine hydrolase RBBP9 | inhibition, % at 7.94 µM | 220,000 tested, 0.2% active | recombinant RBBP9, FP-Rh probe fluorescence polarization | O75884 | AID 1515;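 active = inhibition above the campaign mean of all tested compounds plus 3 SD, cut at about 14% in these data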;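 note: plate controls were DMSO wells with RBBP9 for no effect and wells lacking RBBP9 protein for full effect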
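Test system – recombinant human RBBP9 · Input – RBBP9 2.5 µM in dispensing solution, pre-mixing · Medium – Tris buffer pH 8.0, NaCl, Pluronic · Schedule – preincubation 30 min plus labeling 45 min at 25 °C · Measured by – fluorescence polarization · Measure – % inhibition · Controls – DMSO and no-protein wells · Replicates – one well per compound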
UBC9 SUMO inh – inhibitors of human SUMOylation (UBC9); 290,000 tested, 0.36% active; P63279; HTRF SUMOylation assay, SAE1/SAE2 + UBC9, in vitro; inhibition, % at 35 µM; in the data active = inhibition above about 50%, passing the limit was not always enough
Target sequence (P63279 whole entry, looked up): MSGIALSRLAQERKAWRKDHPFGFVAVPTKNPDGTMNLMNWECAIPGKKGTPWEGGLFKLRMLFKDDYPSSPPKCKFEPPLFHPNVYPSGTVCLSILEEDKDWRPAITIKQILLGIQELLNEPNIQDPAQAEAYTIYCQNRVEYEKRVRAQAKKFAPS
Rin1-Abl PPI inh – inhibitors of human Rin1-Abl protein interaction; inhibition, % at 7.35 µM; 360,000 tested, 0.4% active; TR-FRET Rin1/Abl binding, biochemical; P00519+Q13671; AID 588664; in the data active = inhibition above about 5%, passing the limit was not always enough
ALR H2O2 inh – inhibitors of human sulfhydryl oxidase ALR; inhibition, % (test concentration not listed); AID 485317; P55789; 290,000 tested, 3.8% active; purified ALR, DTT oxidation, H2O2 HRP-luminol luminescence;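 active = mean replicate inhibition above about 79%, with every replicate also reaching it, limit read from the data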
PREPL inh – inhibits the human prolyl oligopeptidase-like enzyme. recombinant PREPL, fluorescence polarization activity-based probe. inhibition, % at 5.96 µM. 320,000 tested, 0.68% active. AID 2751; in the data active = inhibition above about 43%;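 note: 0% = enzyme with DMSO and 100% = wells lacking enzyme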
* hit, by the source's call; ? = inconclusive; nt = no result given. This is a sample that favours compounds with a hit; in the whole collection about 4.3% have one here.

SMILES	UBC13 inh	RBBP9 inh	UBC9 SUMO inh	Rin1-Abl PPI inh	ALR H2O2 inh	PREPL inh
COc1ccc(Nc2nc(-c3ccccc3)c(C(=O)Nc3cccnc3)s2)cc1	-3	-9	-1	-1	4	29
CC(=O)Nc1ccc(NC(=O)COC(=O)c2c(C)nn(-c3ccccc3)c2C)cc1	8	0	11	-2	94*	4
O=C1C=C(N2CCOCC2)c2ccccc2C1=O	-195	nt	96*	2	38	16
O=C(NCc1ccco1)c1ccccc1NS(=O)(=O)c1ccc(Cl)s1	3	-3	28	2	95*	2
Cc1cccc(N2CCN(C(=O)Cn3nc(C)n4cccc4c3=O)CC2C)c1 (centres undefined)	-9	nt	8	-4	91*	4
CCOC(=O)C(=CNc1cc(OC)ccc1-n1cccc1)C(=O)OCC	6	-8	12	-3	0	-3
CCOC(=O)N1CCN(S(=O)(=O)c2ccc(C(=O)NNc3nc4ccc(Cl)cc4s3)cc2)CC1	-50	-7	-7	-2	98*	3
COc1cccc2cc(-c3nnc(-c4ccccc4)o3)c(=O)oc12	8	-3	8	0	-4	7
CC(C)OCCCN1CN(S(=O)(=O)c2cccs2)c2nc3ccccc3nc21	-4	-6	12	nt	1	6
Cc1ccc(Nc2nc(CSc3nnnn3C)cs2)cc1	8	-5	13	1	99*	11
O=C(NC1CCCC1)c1ccc(CS(=O)(=O)Cc2ccccc2Cl)o1	-7	nt	nt	1	4	3
Oc1ccc(/C=C/c2cc(O)cc(O)c2)cc1	5	13	-27	-2	79*	11
O=C(CSc1ccc2ccccc2n1)N/N=C/c1ccc(O)cc1	-11	nt	-4	-2	99*	-9
N#CCCN(C(=O)COC(=O)Cc1c[nH]c2ccccc12)c1ccccc1	13	nt	nt	-6	5	25
O=C(C1CCCCC1)N1CCN=C1SCc1cccc([N+](=O)[O-])c1	14	8	0	-4	100*	6
CN(C)CCCN(C(=O)c1ccc([N+](=O)[O-])s1)c1nc2cc3c(cc2s1)OCCO3	10	nt	0	-1	-23	5
O=C(c1ccc2c(c1)OCO2)C1CCCN(Cc2ccc(OC(F)F)cc2)C1 (centres undefined)	1	nt	9	1	-4	-15
Cc1nc2sc(C(c3ccccc3)N3CCN(C)CC3)c(O)n2n1 (centres undefined)	0	nt	-4	-3	-4	22
O=C(NC1CC1)c1sccc1-n1cccc1	3	-3	-4	3	100*	-1
O=C(N/N=C/c1ccc(Cl)cc1Cl)c1ccncc1	-5	nt	14	-2	2	8
CCc1nc2ccc(C(=O)NCCOc3ccc(OC)cc3)cn2c1N(C)C(=O)Cc1ccccc1	nt	nt	nt	-3	nt	nt
Cc1nccn1CCOc1ccccc1Cl	0	nt	-2	2	6	nt
O=C(CN1CCN(c2ccccc2O)CC1)Nc1ccc2c(c1)OCCCO2	-12	nt	nt	2	100*	21
CCOc1ccc2c(c1)C(NC(C)=O)C(=O)N2CCN1CCOCC1 (centres undefined)	-6	nt	57*	4	0	nt
CCOc1cc(/C=C2\SC(N)=NC2=O)ccc1O	-27	nt	-4	-3	98*	1
SMILES	UBC13 inh	RBBP9 inh	UBC9 SUMO inh	Rin1-Abl PPI inh	ALR H2O2 inh	PREPL inh
COc1cccc(-c2cccc(NC(=O)C3CCN(CC4CCOC4)CC3)c2)c1 (centres undefined)	9	nt	8	3	-7	13
COc1cc(/C=C2/C(=O)NN(c3ccc(F)cc3)C2=O)cc(Cl)c1O	-336	nt	-16	-3	?	0
CCc1ccc2[nH]c(C(=O)Nc3ccc4c(c3)OCO4)cc2c1	-5	-5	13	0	17	12
COc1ccc(N2CCN(C(=O)CN(C)S(=O)(=O)c3cnc[nH]3)CC2)cc1	-11	-4	5	-2	87*	13
N#CCC(=O)Nc1ccc(C(=O)OCC(=O)c2ccc3c(c2)OCO3)cc1	-3	nt	nt	1	99*	-3
NC(=O)c1ccc(NC(=O)CSC(=O)c2ccccc2)cc1	0	nt	nt	-1	99*	6
Cc1ccc2nc(-c3ccccc3)cc(C(=O)N(C)CC(=O)Nc3ccccc3Br)c2c1	-2	nt	nt	-2	-4	0
OC(CN1CCCCC1)CN(c1ccccc1)c1ccccc1 (centres undefined)	5	-2	23	0	98*	12
